# Assay outcomes from PubChem BioAssay.
# NR2E3 ag-1 – human photoreceptor-specific nuclear receptor agonism. Q9Y5X4. CHO-S Gal4-NCOR/VP16-NR2E3 two-hybrid, luciferase. inhibition of corepressor binding, % at 3.98 µM. 360,000 compounds, 0.35% hits. AID 602229;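 active = inhibition above the mean of all tested compounds plus 3 SD, cut at about 70% in these data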;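 note: 0% = DMSO with NR2E3 transfected cells and 100% = cells lacking NR2E3 construct; higher means lower luciferase signal from less NR2E3 corepressor binding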
# PG9 Ab binder – PG9 antibody binding by small molecule. TR-FRET gp120-PG9 antibody binding. inhibition, % at 6.7 µM. 360,000 compounds, 0.43% hits. AID 624416; in the data active = inhibition above about 8.5%
# NR1D1 modulator – Rev-erb alpha (human) modulation; P20393; Rev-erbα–FITC-DNA binding, fluorescence polarization, 90 min; activity, % at 10 µM; 370,000 compounds, 0.79% hits;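 active = activity above about 14%, limit read from the data; passing the limit was not always enough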;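 note: 0% = DMSO wells with 35 nM protein and 100% = DMSO wells with 750 nM protein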
# Target sequence (P20393 whole entry, looked up): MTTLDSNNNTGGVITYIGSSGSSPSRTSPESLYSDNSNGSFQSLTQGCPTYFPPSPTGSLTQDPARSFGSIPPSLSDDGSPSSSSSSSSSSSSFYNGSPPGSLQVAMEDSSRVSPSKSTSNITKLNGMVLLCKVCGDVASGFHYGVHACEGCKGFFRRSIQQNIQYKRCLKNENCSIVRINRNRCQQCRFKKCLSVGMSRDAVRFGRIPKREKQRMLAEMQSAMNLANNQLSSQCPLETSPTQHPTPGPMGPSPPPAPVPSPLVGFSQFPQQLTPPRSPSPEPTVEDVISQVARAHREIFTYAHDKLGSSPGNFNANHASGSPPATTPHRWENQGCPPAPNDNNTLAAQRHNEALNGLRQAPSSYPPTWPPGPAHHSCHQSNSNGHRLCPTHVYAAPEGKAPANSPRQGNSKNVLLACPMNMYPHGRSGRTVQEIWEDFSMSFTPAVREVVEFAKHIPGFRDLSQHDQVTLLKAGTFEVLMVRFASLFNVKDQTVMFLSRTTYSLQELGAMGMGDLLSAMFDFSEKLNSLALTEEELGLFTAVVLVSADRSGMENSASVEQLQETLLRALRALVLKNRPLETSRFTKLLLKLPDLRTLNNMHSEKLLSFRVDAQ
# MC4R ag barr – human MC4R agonism via beta-arrestin; P32245; 360,000 compounds, 0.98% hits; AID 540308; U2OS MC4R beta-arrestin complementation, luminescence; percent of melanotan II response, DMSO zero; activation, % at 8.9 µM;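 active = activation above a per-plate cutoff, the mean activation of sample wells on that plate plus 3 SD, cut at about 8% in these data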
# MC4R antagonist – human MC4R antagonism in cAMP assay | 360,000 compounds, 0.48% hits | MC4R-expressing cells, MTII-stimulated cAMP, LANCE TR-FRET | inhibition, % at 6.5 µM | P32245;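 active = inhibition above its plate's cutoff, the mean of tested wells on that plate plus 3 SD, cut at about 29% in these data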;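 note: 0% = Melanotan II alone and 100% = Melanotan II plus saturating MCL0020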
#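 Test system: U2OS cells stably expressing human melanocortin 4 receptor (MC4R); also added: Melanotan II challenge; compound: 6.5 µM single dose; timing: 30-min compound preincubation, 1-h Melanotan II challenge, 1-h detection, room temperature; signal: Eu-cAMP/anti-cAMP TR-FRET, emission 671 nm; repeats: one well per compound, no replicates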
# NR2E3 ag-2 – NR2E3 (human) agonism; Q9Y5X4; GST-NR2E3/biotin-RetCOR TR-FRET, 1536-well; inhibition of corepressor binding, % at 4.78 µM; 320,000 compounds, 0.12% hits; AID 2300;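 active = percent inhibition above the cutoff of mean plus 3 SD of all tested compounds, set per screening campaign, cut at about 20% in these data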;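 note: 0% = DMSO wells and 100% = biotin wells as full block of FRET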
#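 Format: 1536-well format; test system: GST-NR2E3 and biotin-RetCOR proteins; read-out basis: percent inhibition of TR-FRET ratio; timing: 5 h incubation at 4 °C; detection: time-resolved FRET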
# PG9 binder conf – confirmation of small molecules binding HIV-1 gp120 antibody PG9; shares compounds with PG9 Ab binder; TR-FRET PG9 antibody binding, biochemical; 1,500 compounds, 90% hits; AID 651571; inhibition, % at 6.7 µM; in the data active = inhibition above about 9%
# PGV04 counter – counter-screen for PG9 binders: binding control antibody PGV04. inhibition, % at 6.7 µM. 1,500 compounds, 95% hits. TR-FRET PGV04 antibody-gp120 binding, biochemical. shares compounds with PG9 Ab binder; in the data active = inhibition above about 9.5%
# PG9 bind DR – small molecules binding HIV-1 gp120 antibody PG9; 95 tested, under 10 active; AID 651848; shares compounds with PG9 Ab binder; IC50, µM; TR-FRET PG9 antibody-gp120 binding inhibition; in the data active = IC50 below about 10 µM
# PGV04 binding DR – PGV04 binding, dose response counter-screen | shares compounds with PG9 Ab binder | TR-FRET binding to control antibody PGV04 | IC50, µM | 95 compounds, 20% hits | AID 651937
# PG126 binding DR – counter-screen for PG9 binders: binding to control antibody PG126. TR-FRET binding to antibody PG126, counterscreen. shares compounds with PG9 Ab binder. 95 compounds, 20% hits. IC50, µM
# Numbers without * were called inactive; · = no result shown. A selection: hits, their analogues and other compounds. The true share with any hit is near 2.7%. Cut-off read from the data, not from the text of the source, unless noted: active = IC50 below about 9 µM; inactive = the rest.
SMILES,NR2E3 ag-1,PG9 Ab binder,NR1D1 modulator,MC4R ag barr,MC4R antagonist,NR2E3 ag-2,PG9 binder conf,PGV04 counter,others
O=C(Nc1sc2c(c1C(=O)NCc1ccco1)CCCC2)c1ccc2c(c1)OCO2,-67,15*,-2,-2,11,-2,8.6*,20*,
O=C(CN(C1CCCCC1)S(=O)(=O)c1ccccc1)NCc1cccnc1,-4,1,2,0,-3,4,·,·,
CCCCn1c(SCC(=O)NCc2ccccc2)nc2ccc(N3CCOCC3)cc2c1=O,-22,19*,-1,-1,1,0,35*,56*,
CN(C)c1ccc(C(=O)OCC(=O)Nc2cccc(S(=O)(=O)N3CCCC3)c2)cc1,0,-2,-8,-1,17,·,·,·,
COC(=O)c1ccc(N2C(=O)CC(N3CCOCC3)C2=O)cc1 (centres undefined),-14,13*,8,-2,7,1,7,9.3*,
CCCCn1c(SCC(=O)c2ccc(OCC)cc2)nc2cc(S(N)(=O)=O)ccc21,-52,19*,11,2,3,1,22*,35*,
Cc1nc(SCCc2nc3ccccc3[nH]2)c2oc3ccccc3c2n1,12,29*,8,-3,4,·,11*,13*,
COc1cccc(C2C(C(=O)c3ccc(C)o3)=C(O)C(=O)N2CCN2CCOCC2)c1 (centres undefined),-26,9.0*,2,-2,14,9,21*,25*,
O=C(CNC(=O)c1sc2ccccc2c1Cl)NCc1ccc(F)cc1,22,12*,10,5,5,3,8,21*,
Cn1c(/C=C/c2ccc(Cl)cc2)nc2ccccc2c1=O,-109,32*,13,9.0*,-1,2,4,7,
Nc1nccnc1C(=O)OCC(=O)N1CCN(S(=O)(=O)c2ccc(Cl)cc2)CC1,-35,1,-1,-2,2,-2,·,·,
O=C1N(Cc2cccc(Cl)c2)C[C@@H]2C[C@@H](c3cccn3-c3cccnc3)N3CCC[C@@]123,-28,17*,-2,-3,-6,-3,10*,19*,
CCOCCCNC(=O)C(Cc1ccccc1)NS(=O)(=O)c1ccc2c(c1)c(=O)n(C)c(=O)n2C (centres undefined),11,-1,1,-2,-2,1,·,·,
Cc1nc2ncc(Br)cc2[nH]1,6,-1,-1,0,-1,-5,·,·,
CCCCC1=CC2=C(c3ccco3)C(=O)C(C)(OC(=O)c3ccc(OC)cc3)C(=O)C2=CN1C1CC1 (centres undefined),-4,12*,0,-1,9,9,22*,29*,
CCn1c2ccccc2c2nn(C)c(=N)nc21,-20,1,5,-1,-4,2,·,·,
Cc1cc(C)nc(NC(=O)CSc2ccccn2)n1,14,0,-2,-2,-1,1,·,·,
COc1cc(/C=C2\SC(=Nc3ccccc3)NC2=O)cc(Cl)c1O,-45,-5,10,4,16,1,·,·,
C#CCN(C(=O)c1ccc(OC2CCN(C(=O)CCOC)CC2)cc1)C1CCCCC1,-31,-1,2,0,4,·,·,·,
CC1(C)Oc2ccc3ccc(=O)oc3c2C(N2CCCCC2)C1O (centres undefined),0,11*,-5,0,4,-1,7,9.2*,
O=C(CCS(=O)(=O)c1ccccc1)Nc1ccc(-c2nc3ccccc3s2)c(O)c1,-46,26*,8,2,7,1,22*,51*,
CC(OC(=O)c1ccccc1C(=O)N(C)Cc1ccccc1)C(=O)NC1(C#N)CCCCC1 (centres undefined),-1,3,-5,0,4,·,·,·,
CCOC(=O)c1cnc(-n2nc(C)cc2C)nc1Nc1ccc(OC)cc1,17,-2,-3,-2,-1,-6,·,·,
Cn1c(C(=O)NC2CCCCC2)cc2c(=O)n(C)c3ccccc3c21,12,12*,5,3,9,-16,15*,26*,
COc1ccccc1CNS(=O)(=O)c1c(C)cc(C)cc1C,-6,0,12,0,12,·,·,·,
SMILES,NR2E3 ag-1,PG9 Ab binder,NR1D1 modulator,MC4R ag barr,MC4R antagonist,NR2E3 ag-2,PG9 binder conf,PGV04 counter,others
COc1cc(OC)cc(C(=O)NCC(=O)OCC(=O)NC(C)(C)C)c1,0,0,-2,2,2,1,·,·,
O=C(CNC(=O)c1ccc(Br)cc1)c1ccc(Br)cc1,-30,11*,-4,0,1,5,18*,26*,
Cc1ccc(CSCCNC(=O)CSCc2ccc([N+](=O)[O-])cc2)cc1,-4,1,-1,3,-6,-3,·,·,
NC(N)=NS(=O)(=O)c1ccc(NC(=S)NC(=O)c2ccc3c(c2)OCO3)cc1,-6,9.5*,13,7,20,3,15*,22*,
O=C(Nc1ccc2c(c1)OCO2)C1CCN(C(=O)c2ccc(Br)cc2)CC1,-9,0,9,-1,8,-2,·,·,
CCOC(=O)C1=CCN(S(=O)(=O)c2ccc(C)cc2)C1c1cccs1 (centres undefined),9,1,-1,·,·,·,·,·,
CC(=O)c1c(C)n(-c2ccccc2)c2ccc(OCC(O)CN3CCOCC3)cc12 (centres undefined),15,0,1,-1,-1,1,·,·,
COc1ccc(Cl)cc1C(=O)NNC(=O)c1n[nH]c2ccccc12,-15,10*,1,0,6,2,24*,31*,
NC(=O)CCn1c(C(=O)c2cc(Cl)c(N)c(Cl)c2)c2ccccc2[n+]1[O-],-29,0,-2,0,-6,-1,·,·,
